Bioassay records as filed in PubChem BioAssay.
hERG protect: shields human hERG channel from block by proarrhythmic agents. Q12809. activation (rescue from dofetilide block), less the hit threshold, % at 10 µM. hit rate 0.51% among 310,000. CHO-hERG, FluxOR thallium flux, dofetilide IC70 present;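 active means activation above the mean of controls blocked by dofetilide plus 5 SD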;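 further: thallium influx through hERG after potassium depolarization seen as dye fluorescence rise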
KCNQ1 pot: potentiates or activates the human KCNQ1 potassium channel. B-score at 10 µM. CHO-K1 KCNQ1, thallium flux FluxOR fluorescence; active compounds read high. hit rate 0.35% among 310,000. P51787. AID 2648;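 active means fluorescence ratio B-score, a plate-corrected score, at least three library SD, with initial intensity B-score within 5 SD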
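Doses: Single concentration per compound, DMSO matched to controls | Test system: KCNQ1-transfected CHO-K1 cells | Timing: 90 min dye loading and 20 min compound exposure, both at room temperature | Measured by: Kinetic FluxOR thallium fluorescence, 10-s 1-Hz baseline, 110-s post-stimulus read | Medium: Assay buffer with matched DMSO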
KCNK3 block: human KCNK3 channel inhibition, primary screen; AID 602410; O14649; B-score at 10 µM; CHO-KCNK3 thallium flux, FluxOR fluorescence; active compounds read low; hit rate 0.84% among 340,000;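 active means B-score under library mean minus 4 SD, starting fluorescence ratio at most library mean plus 5 SD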;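 further: more negative B-score means stronger inhibition of thallium flux through KCNK3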
Kir21 inh: blocks the mouse Kir2.1 inward-rectifier potassium channel. AID 1672. HEK293-Kir2.1, FluxOR thallium flux fluorescence; active compounds read low. B-score at 10 µM. hit rate 0.85% among 310,000;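 active means fluorescence ratio B-score at or below minus 3 SD of library scores, with starting-brightness B-score within 2 SD, cut at about -4.2 in these data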;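 further: channel flux triggered by added potassium and thallium sulfate stimulus; B-score of peak minus minimum fluorescence over baseline after thallium stimulus; more negative B-score means stronger Kir2.1 block with less thallium influx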
KCNQ1 inh: inhibitors of human KCNQ1 potassium channel; P51787; CHO-K1 KCNQ1, FluxOR thallium flux fluorescence; active compounds read high; B-score at 10 µM; hit rate 1.3% among 310,000;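 active means compounds whose thallium flux B-score, printed positive for inhibition, exceeds three library SD while starting fluorescence stays within three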;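 further: channel opened by potassium depolarization with thallium stimulus after 20 min compound exposure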
KCNK9 inh: inhibitors of human KCNK9 two-pore domain potassium channel; B-score at 10 µM; hit rate 1.2% among 310,000; HEK293 KCNK9, FluxOR thallium flux fluorescence; active compounds read low;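 active means ratio B-score over 3 SD below the library mean, with starting fluorescence within 5 SD of its mean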;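 further: negative B-score means less thallium flux so channel inhibition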
Target sequence (Q9NPC2 whole entry, looked up, the tested form may be a part): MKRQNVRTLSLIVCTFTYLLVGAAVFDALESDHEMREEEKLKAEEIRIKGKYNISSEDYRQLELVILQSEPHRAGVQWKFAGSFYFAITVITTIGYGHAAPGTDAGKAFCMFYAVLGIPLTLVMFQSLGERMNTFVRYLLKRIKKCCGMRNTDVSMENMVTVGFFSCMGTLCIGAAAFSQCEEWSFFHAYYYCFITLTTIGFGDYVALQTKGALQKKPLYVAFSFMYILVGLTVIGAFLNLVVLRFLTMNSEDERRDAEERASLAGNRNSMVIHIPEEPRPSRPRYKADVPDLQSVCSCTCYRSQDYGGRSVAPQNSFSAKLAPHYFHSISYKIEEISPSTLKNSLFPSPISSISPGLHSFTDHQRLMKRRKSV
KCNQ1 block val: human KCNQ1 channel inhibition, validation assay | inhibition, % at 10 µM | hit rate 93% among 1,600 | shares compounds with KCNQ1 inh | KCNQ1 cell line, FluxOR thallium flux fluorescence;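 active means primary screen active, with duplicate mean exceeding buffer control mean plus 3 SD of buffer wells, cut at about 28% in these data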;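 further: 0% = buffer control ratio and 100% = XE991 inhibitor control ratio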
CHO KCNQ1 ctr: counter-screen for KCNQ1 inhibitors: effect in parental CHO cells | shares compounds with KCNQ1 inh | parental CHO-K1, FluxOR thallium flux fluorescence ratio; active compounds read low; zero means no signal rise above baseline | fluorescence ratio (Tl flux) at 10 µM | hit rate 21% among 1,600;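 active means mean of duplicate thallium-flux fluorescence ratios in parental host cells more than 5 SD below the buffer control mean, cut at about 0.38 in these data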;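 further: ratio is peak minus minimum fluorescence divided by baseline fluorescence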
KCNQ1 ephys val: blocks human KCNQ1 current in automated patch clamp | hit rate 20% among 490 | calls only at 10 µM | shares compounds with KCNQ1 inh | KCNQ1-CHO cells;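 active means KCNQ1 current drop exceeding 3 SD of negative control wells, seen in both duplicate runs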;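 further: steady state current during a 2 s step from -80 to +40 mV; negative values mean current inhibition and positive values mean potentiation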
KCNQ2 inh: selectivity of KCNQ1 inhibitors: inhibition of rat KCNQ2 channel | inhibition, % at 10 µM | hit rate 71% among 1,600 | shares compounds with KCNQ1 inh | KCNQ2 cells, FluxOR thallium flux fluorescence;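 active means mean percent inhibition of the KCNQ2 thallium signal more than 5 SD above the buffer-only control wells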;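 further: KCNQ2 expressed in CHO cells; 0% = buffer control wells and 100% = XE-991 inhibitor control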
KCNQ1-KCNE1 inh: selectivity of KCNQ1 inhibitors: inhibition of human KCNQ1/KCNE1 channel; shares compounds with KCNQ1 inh; KCNQ1/KCNE1 cells, FluxOR thallium flux fluorescence; inhibition, % at 10 µM; hit rate 77% among 1,600;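 active means mean percent inhibition of duplicate wells above the buffer-only control mean plus 3 SD of those controls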;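 further: 0% = buffer only wells and 100% = XE-991 inhibitor control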
Numbers without * were called inactive. The list is not random: actives were taken first. Their share in the collection is about 3.7%.

Screening COCc1cc(N2CCN(c3ccccc3F)CC2)nc(-c2ccccc2)n1 returned hERG protect -3, KCNQ1 pot inactive, KCNK3 block inactive, Kir21 inh 0.01, KCNQ1 inh 6*, KCNK9 inh inactive, KCNQ1 block val 51*, CHO KCNQ1 ctr 0.51, KCNQ2 inh 60%* and KCNQ1-KCNE1 inh 140%*.
Screening O=C(c1cccc(NS(=O)(=O)c2ccc(F)c(F)c2)c1)N1CCN(C(c2ccccc2)c2ccccc2)CC1 returned hERG protect -15, KCNQ1 pot inactive, KCNK3 block inactive, Kir21 inh -0.23, KCNQ1 inh 11*, KCNK9 inh inactive, KCNQ1 block val 131*, CHO KCNQ1 ctr 0.4, KCNQ1 ephys val inactive, KCNQ2 inh 109%* and KCNQ1-KCNE1 inh 155%*.
COc1ccc(NS(=O)(=O)c2ccc(-c3coc(C)n3)cc2)cc1OC was read as hERG protect -13, KCNQ1 pot inactive, KCNK3 block inactive, Kir21 inh -0.01, KCNQ1 inh 8*, KCNK9 inh inactive, KCNQ1 block val 124*, CHO KCNQ1 ctr 0.52, KCNQ1 ephys val inactive, KCNQ2 inh 84%* and KCNQ1-KCNE1 inh 36%*.
For O=C(c1cccc(S(=O)(=O)N2CCN(c3ccc(F)cc3)CC2)c1)N1CCCC(C(F)(F)F)C1 (centres undefined) the results were hERG protect -14, KCNQ1 pot inactive, KCNK3 block inactive, Kir21 inh 0.92, KCNQ1 inh 6*, KCNK9 inh inactive, KCNQ1 block val 94*, CHO KCNQ1 ctr 0.48, KCNQ1 ephys val inactive, KCNQ2 inh 89%* and KCNQ1-KCNE1 inh 64%*.
For CCOc1ccc2noc3c2c1C(=O)c1ccccc1-3 the results were hERG protect -48, KCNQ1 pot inactive, KCNK3 block inactive, Kir21 inh -13, KCNQ1 inh 32*, KCNK9 inh inactive, KCNQ1 block val active, CHO KCNQ1 ctr 0.018*, KCNQ2 inh inactive and KCNQ1-KCNE1 inh inactive.
COc1ccc(C(=O)C2CCCN(Cc3cccn3-c3ccccn3)C2)c(OC)c1 (centres undefined) was read as hERG protect -10, KCNQ1 pot inactive, KCNK3 block inactive, Kir21 inh -2.4, KCNQ1 inh 6*, KCNK9 inh inactive, KCNQ1 block val 0, CHO KCNQ1 ctr 0.49, KCNQ2 inh 60%* and KCNQ1-KCNE1 inh inactive.
CCc1ccccc1N1CCN(S(=O)(=O)c2cc(OC)ccc2OC)CC1 was read as hERG protect -15, KCNQ1 pot inactive, KCNK3 block inactive, Kir21 inh -0.19, KCNQ1 inh 6*, KCNK9 inh inactive, KCNQ1 block val 106*, CHO KCNQ1 ctr 0.43, KCNQ1 ephys val active, KCNQ2 inh 95%* and KCNQ1-KCNE1 inh 142%*.
Screening Cc1ccc(OCC(=O)Nc2cccc(S(=O)(=O)N3CCCCCC3)c2)cc1C returned hERG protect -13, KCNQ1 pot inactive, KCNK3 block inactive, Kir21 inh 1, KCNQ1 inh 7*, KCNK9 inh inactive, KCNQ1 block val 96*, CHO KCNQ1 ctr 0.54, KCNQ1 ephys val inactive, KCNQ2 inh 99%* and KCNQ1-KCNE1 inh 65%*.
CCCN1CCN(c2nc(-c3cccs3)nc3ccccc23)CC1 was read as hERG protect -6, KCNQ1 pot inactive, KCNK3 block inactive, Kir21 inh -0.34, KCNQ1 inh inactive and KCNK9 inh inactive.
`COc1ccc(C(C(=O)NCC2CCCO2)N(C(=O)c2snc(C(N)=O)c2N)c2ccccc2C)cc1OC` (centres undefined) gave hERG protect -7, KCNQ1 pot inactive, KCNK3 block inactive, Kir21 inh -1.6, KCNQ1 inh inactive and KCNK9 inh inactive.
For CCC(C)(C)C1CCc2[nH]nc(C(=O)NCCNC(=O)OC(C)(C)C)c2C1 (centres undefined) the results were KCNK3 block inactive.
For NCCCC(=O)N1c2ccccc2Sc2ccc(Cl)cc21 the results were hERG protect -3, KCNQ1 pot inactive, KCNK3 block inactive, Kir21 inh -1.8, KCNQ1 inh inactive and KCNK9 inh inactive.
For O=C(Nc1ccccc1N1CCCCC1)C1CCN(S(=O)(=O)c2cccc(C(F)(F)F)c2)CC1 the results were hERG protect -9, KCNQ1 pot inactive, KCNK3 block inactive, Kir21 inh -0.72, KCNQ1 inh 6*, KCNK9 inh inactive, KCNQ1 block val 62*, CHO KCNQ1 ctr 0.47, KCNQ2 inh 110%* and KCNQ1-KCNE1 inh 48%*.
Screening O=C(Nc1nc2ccccc2[nH]1)c1ccc(Cl)c(S(=O)(=O)N2CCCC2)c1 returned hERG protect -9, KCNQ1 pot inactive, KCNK3 block inactive, Kir21 inh -0.25, KCNQ1 inh 11*, KCNK9 inh inactive, KCNQ1 block val 0, CHO KCNQ1 ctr 0.5, KCNQ2 inh inactive and KCNQ1-KCNE1 inh 36%*.
For CCOC(=O)C1C(c2ccc(C(=O)O)cc2)NC(=O)NC1(O)C(F)(F)F (centres undefined) the results were hERG protect -8, KCNQ1 pot inactive, KCNK3 block inactive, Kir21 inh 0.15, KCNQ1 inh inactive and KCNK9 inh inactive.
For CCN(CCO)Cc1csc2ccc(Br)cc12 the results were hERG protect 4, KCNQ1 pot inactive, KCNK3 block inactive, Kir21 inh -0.79, KCNQ1 inh inactive and KCNK9 inh inactive.
Screening Cc1ccc(NC(=O)C(C)SCc2nc3sc4c(c3c(=O)[nH]2)CCCC4)nc1 (centres undefined) returned hERG protect -18, KCNQ1 pot inactive, KCNK3 block inactive, Kir21 inh -0.63, KCNQ1 inh inactive and KCNK9 inh inactive.
Screening Cc1cccc(NC(=O)c2ccc(C3SCC(=O)N3CCc3ccccc3)cc2)c1 (centres undefined) returned hERG protect -20, KCNQ1 pot inactive, KCNK3 block inactive, Kir21 inh -0.34, KCNQ1 inh 7*, KCNK9 inh inactive, KCNQ1 block val 99*, CHO KCNQ1 ctr 0.43, KCNQ1 ephys val inactive, KCNQ2 inh 109%* and KCNQ1-KCNE1 inh 82%*.
For O=C(C[C@H]1C[C@H](C(=O)N2CCCCC2)[C@@]2(CCc3ccccc3)c3[nH]c4cc(-c5ccco5)ccc4c3CCN2C1=O)NCCC1=CCCCC1 the results were KCNK3 block inactive.
